The values that follow come from paper PMC3257516 (Bioorganic & medicinal chemistry, 2011).

A word on the pKd: it is −log10 of the Kd, conventionally taken in molar units.

Data set [1] has as its target HPPK. The conditions noted are these: cited from earlier work.
Data set [2] in a line: Chemical stability of the inhibitors. The format is physicochemical. The conditions noted are these: compound not in complex with HPPK.
In data set [3] the target is HPPK (Escherichia coli, UniProt P26281). Kind of data set: Fluorometric titration of HPPK with inhibitor. The following applies: ratio of Kd values, 19 versus 17. The format is binding, E. coli. The method in brief: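 Fluorescence titration of HPPK (initial 10 μM) with inhibitor dissolved in DMSO, added as aliquots from a 500 μM stock. Excitation/emission 420/450 nm or 450/480 nm depending on compound; slits 1 and 4 nm. Kd from nonlinear least-squares fit of fluorescence change to a quadratic single-site binding equation using total enzyme and total inhibitor concentrations.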
Chain of HPPK (Escherichia coli, UniProt P26281) (P26281 whole entry): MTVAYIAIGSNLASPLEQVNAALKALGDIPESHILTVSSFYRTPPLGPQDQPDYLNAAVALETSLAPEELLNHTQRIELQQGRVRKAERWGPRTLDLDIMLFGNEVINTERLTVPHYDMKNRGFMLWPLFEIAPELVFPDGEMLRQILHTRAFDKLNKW

The next data set concerns the target E. coli HPPK (Escherichia coli, UniProt P26281). Kind of data set: HPPK enzyme inhibition assay with [α-32P]-ATP. The format is biochemical. The conditions noted are these: ratio of IC50 values, 19 versus 17.

pKd: −log10 of the molar value. Where “and” joins values, the source holds several entries; their conditions need not be identical. Identical values can stand only once. Entries after “also recorded” stand apart in the source; their conditions may differ.

Chain of E. coli HPPK (P26281 whole entry): as above

Consider `Nc1nc2c(c(=O)[nH]1)N=C(CO)CN2` [HP, 6-hydroxymethyl-7,8-dihydropterin], for which, at HPPK [1], the “Kd for the binding of HP to ligand-free HPPK” value was “mM range” and the “Kd for the binding of HP to the HPPK MgATP complex” value is on record as “sub-μM range”. For `CC1(C)Nc2nc(N)[nH]c(=O)c2N=C1CNCCN1CCC(SCC2OC(n3cnc4c(N)ncnc43)C(O)C2O)CC1` (centres unmarked) [Compound 18, 2-amino-6-[(2-{4-[5-(6-amino-purin-9-yl)-3,4-dihydroxy-tetrahydro-furan-2-ylmethylsulfanyl]-piperidin-1-yl}-ethylamino)-methyl]-7,7-dimethyl-7,8-dihydro-3H pteridin-4-one], in data set [2], the chemical stability entry is listed as “not stable; also recorded: tends to degrade”.

Regarding `Nc1nc2ncc(CNCCN3CCC(SC[C@H]4O[C@@H](n5cnc6c(N)ncnc65)[C@H](O)[C@@H]4O)CC3)nc2c(=O)[nH]1` [Compound 17, 2-amino-6-[(2-{4-[5-(6-amino-purin-9-yl)-3,4-dihydroxy-tetrahydro-furan-2-ylmethylsulfanyl]-piperidin-1-yl}-ethylamino)-methyl]-3H-pteridin-4-one], the chemical stability result in data set [2] is given as “stable”. Take `CC1(C)Nc2nc(N)[nH]c(=O)c2N=C1C(=O)NCCN1CCC(SC[C@H]2O[C@@H](n3cnc4c(N)ncnc43)[C@H](O)[C@@H]2O)CC1` [Compound 19, 2-amino-7,7-dimethyl-4-oxo-3,4,7,8-tetrahydro-pteridine-6-carboxylic acid (2-{4-[5-(6-amino-purin-9-yl)-3,4-dihydroxy-tetrahydro-furan-2-ylmethylsulfanyl]-piperidin-1-yl}-ethyl)-amide]: the “increased binding affinity over 17” value at HPPK [3] was 60 fold and ~ 60 fold. Moreover, in data set [2], the chemical stability result is given as “stable”. The “increased inhibition ability over 17” value at E. coli HPPK was 30 fold. Take `Nc1ncnc2c1ncn2[C@@H]1O[C@H](COP(=O)(O)OP(=O)(O)OP(=O)(O)O)[C@@H](O)[C@H]1O` [MgATP]: at HPPK [1] (read-out: Kd for the binding of MgATP to HPPK), the pKd is 5.35 to 5.59.
